Test [1] in a line: Inhibition of mouse tryptase in mouse bone marrow mast cell lysate. The method in brief: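 Lysate (detergent/hypotonic buffer) of CBA/J mouse femoral bone marrow cells cultured 5 weeks with mouse IL-3 (>99% mast cells), used at 8 × 10⁴ cell equiv/mL as tryptase source. 10 min 37 °C preincubation with varied inhibitor levels. Then 0.2 mM tosyl-Gly-Pro-Arg-pNA in Tris pH 8.0 buffer, 30 min 37 °C; absorbance at 405 nm.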

In test [2] the target is Prothrombin (Homo sapiens, UniProt P00734). Kind of test: Inhibition of human thrombin. The method in brief:
(§1)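 Purified enzyme, preincubated 10 min at 37 °C with a range of inhibitor concentrations. Substrate: 0.2 mM N-p-tosyl-Gly-Pro-Arg p-nitroanilide, in 0.1 M Tris pH 8.0 with 1 mM CaCl2, 1 mM MgCl2, 1 M glycerol and 0.1% Triton X. Then 30 min at 37 °C; absorbance read at 405 nm.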

Test [3] in a line: Inhibition of human tryptase in human cultured mast cell lysate. In short, it runs like this: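 Tryptase source: lysate (detergent/hypotonic buffer) of umbilical cord blood-derived human mast cells, ≥12 weeks in culture with SCF and IL-6, 100% pure; 8 × 10³ cell equiv/mL lysate. Preincubated 10 min at 37 °C with varied inhibitor. Substrate: 0.2 mM tosyl-Gly-Pro-Arg-pNA, Tris pH 8.0 buffer; 30 min at 37 °C; A405.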

The nature of test [4]: Inhibition of bovine trypsin. Further details: species or system Bos taurus. In short, it runs like this:
as §1

*1 amine or outer side, *2 acyl side, *3 side chain or, on linkers, in order; H or OH if unused. Where a SMILES comes first, the peptide text is derived from it. Bridges are numbered along the chain shown (N, C = ends). [ ]: non-standard residue; d: D form. The star is where a group is joined. Arg(ψCOCO) = N=C(N)NCCC[C@H](N[*:1])C(=O)C(=O)[*:2]; X1 = O=C(/C=C/[C@H](Cc1ccc(O)cc1)N[*:1])[*:2]; aIle = CC[C@@H](C)[C@H](N)C(=O)O; Dap = NC[C@H](N)C(=O)O; PhAc = O=C(Cc1ccccc1)*

One may read the IC50 as the concentration that inhibits the measured activity by half. A higher IC50 goes with lower potency. In the case of `CCC(C)CC(=O)N[C@@H](C)C(=O)N[C@H]1CNC(=O)/C=C/[C@H](Cc2ccc(O)c(O)c2)NC(=O)[C@H]([C@H](C)CC)NC(=O)C(=O)[C@H](CCCNC(=N)N)NC(=O)[C@@H]2CCCN2C1=O` (some centres not stated) [CYCLOTHEONAMIDE E5], the IC50 in test [1] amounted to 54.1 nM; in test [2] it was 67.9 nM; in test [3], 84.7 nM; in test [4], 37.3 nM.

With `CCC(C)CC(=O)N[C@@H](C)C(=O)N[C@H]1CNC(=O)/C=C/[C@H](Cc2ccc(O)cc2)NC(=O)[C@H]([C@H](C)CC)NC(=O)C(=O)[C@H](CCCNC(=N)N)NC(=O)[C@@H]2CCCN2C1=O` (some centres not stated) [CYCLOTHEONAMIDE E4], the IC50 in test [1] amounted to 6.5 nM; in test [2] it was 7.4 nM; in test [3], 5.1 nM; in test [4] it was 5.9 nM.

Consider `CC[C@@H](C)[C@@H]1NC(=O)C(=O)[C@H](CCCNC(=N)N)NC(=O)[C@@H]2CCCN2C(=O)[C@@H](NC(=O)[C@H](C)NC(=O)Cc2ccccc2)CNC(=O)/C=C/[C@H](Cc2ccc(O)cc2)NC1=O` [CYCLOTHEONAMIDE E] (PhAc-A[Dap]P[Arg(ψCOCO)][aIle][X1]; lactam 2-C), for which the IC50 in test [1] worked out at 17 nM; in test [2] it was 16.1 nM; in test [3] it was 6.9 nM; in test [4], 10.6 nM.

(Values after ChEMBL document CHEMBL1159328, “Cyclotheonamide E4 and E5, new potent tryptase inhibitors from an Ircinia species of sponge” (J Nat Prod, 2002).)
